From ChEMBL document CHEMBL1138528, “Discovery of tetrasubstituted imidazolines as potent and selective neuropeptide Y Y5 receptor antagonists: reduced human ether-a-go-go related gene potassium channel binding affinity and potent antiobesity effect” (J Med Chem, 2009)

Tests used:
[1] = Metabolic stability in rat hepatocytes assessed as hepatic clearance by serum incubation method; type: ADME, cell-based, Liver, Hepatocyte
[2] = Octanol-water distribution coefficient, log D at pH 7.4; type: physicochemical
[3] = biological target: T1, Neuropeptide Y receptor type 5 (Homo sapiens, UniProt Q15761); experiment: Displacement of [125I]PYY from human recombinant neuropeptide Y5 receptor expressed in mouse LMtk- cells; type: cell-based
T1 sequence (Q15761 whole entry): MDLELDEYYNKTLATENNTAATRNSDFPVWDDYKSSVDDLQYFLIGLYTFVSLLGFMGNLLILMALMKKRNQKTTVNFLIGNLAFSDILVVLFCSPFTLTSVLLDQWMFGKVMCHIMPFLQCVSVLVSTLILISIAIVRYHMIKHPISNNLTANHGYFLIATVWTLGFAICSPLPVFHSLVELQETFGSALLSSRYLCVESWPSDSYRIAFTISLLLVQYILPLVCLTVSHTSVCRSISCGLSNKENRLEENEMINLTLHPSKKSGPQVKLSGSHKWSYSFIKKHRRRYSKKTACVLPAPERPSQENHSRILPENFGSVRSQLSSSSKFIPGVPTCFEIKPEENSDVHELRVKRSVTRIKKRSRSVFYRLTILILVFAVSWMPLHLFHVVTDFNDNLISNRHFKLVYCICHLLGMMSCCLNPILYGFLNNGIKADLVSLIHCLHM

[4] = Plasma concentration in Sprague-Dawley rat at 10 mg/kg, po after 2 hrs; type: ADME, organism-based; design: dose 10 mg/kg, route oral
Method in brief: (§1)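 Male SD rats (7-10 weeks, 200-400 g) dosed orally at 10 mg/kg in 0.5% methylcellulose; at 2 h aortic blood taken under isoflurane. Plasma, brain homogenate (sonicated in water) and CSF deproteinized with 3-fold ethanol plus internal standard, -20 °C 20 min, centrifuged; LC/MS/MS with relative calibration curve. Mean, n = 2-3.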

[5] = Ratio of drug level from brain to plasma in Sprague-Dawley rat at 10 mg/kg, po after 2 hrs; type: ADME, organism-based; design: dose 10 mg/kg, route oral; method in brief: as §1
[6] = Drug level in Sprague-Dawley rat cerebrospinal fluid at 10 mg/kg, po after 2 hrs; type: ADME, organism-based; design: dose 10 mg/kg, route oral; settings: Sprague-Dawley, cerebrospinal fluid, read-out: Drug uptake; method in brief: as §1
[7] = biological target: Voltage-gated inwardly rectifying potassium channel KCNH2 (Homo sapiens, UniProt Q12809);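 further: radioligand displacement binding to human ERG expressed in HEK293 cells, using a [35S]-labelled spiro-benzopyran-piperidine methanesulfonamide as the displaced ligand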
Voltage-gated inwardly rectifying potassium channel KCNH2, sequence (Q12809 whole entry): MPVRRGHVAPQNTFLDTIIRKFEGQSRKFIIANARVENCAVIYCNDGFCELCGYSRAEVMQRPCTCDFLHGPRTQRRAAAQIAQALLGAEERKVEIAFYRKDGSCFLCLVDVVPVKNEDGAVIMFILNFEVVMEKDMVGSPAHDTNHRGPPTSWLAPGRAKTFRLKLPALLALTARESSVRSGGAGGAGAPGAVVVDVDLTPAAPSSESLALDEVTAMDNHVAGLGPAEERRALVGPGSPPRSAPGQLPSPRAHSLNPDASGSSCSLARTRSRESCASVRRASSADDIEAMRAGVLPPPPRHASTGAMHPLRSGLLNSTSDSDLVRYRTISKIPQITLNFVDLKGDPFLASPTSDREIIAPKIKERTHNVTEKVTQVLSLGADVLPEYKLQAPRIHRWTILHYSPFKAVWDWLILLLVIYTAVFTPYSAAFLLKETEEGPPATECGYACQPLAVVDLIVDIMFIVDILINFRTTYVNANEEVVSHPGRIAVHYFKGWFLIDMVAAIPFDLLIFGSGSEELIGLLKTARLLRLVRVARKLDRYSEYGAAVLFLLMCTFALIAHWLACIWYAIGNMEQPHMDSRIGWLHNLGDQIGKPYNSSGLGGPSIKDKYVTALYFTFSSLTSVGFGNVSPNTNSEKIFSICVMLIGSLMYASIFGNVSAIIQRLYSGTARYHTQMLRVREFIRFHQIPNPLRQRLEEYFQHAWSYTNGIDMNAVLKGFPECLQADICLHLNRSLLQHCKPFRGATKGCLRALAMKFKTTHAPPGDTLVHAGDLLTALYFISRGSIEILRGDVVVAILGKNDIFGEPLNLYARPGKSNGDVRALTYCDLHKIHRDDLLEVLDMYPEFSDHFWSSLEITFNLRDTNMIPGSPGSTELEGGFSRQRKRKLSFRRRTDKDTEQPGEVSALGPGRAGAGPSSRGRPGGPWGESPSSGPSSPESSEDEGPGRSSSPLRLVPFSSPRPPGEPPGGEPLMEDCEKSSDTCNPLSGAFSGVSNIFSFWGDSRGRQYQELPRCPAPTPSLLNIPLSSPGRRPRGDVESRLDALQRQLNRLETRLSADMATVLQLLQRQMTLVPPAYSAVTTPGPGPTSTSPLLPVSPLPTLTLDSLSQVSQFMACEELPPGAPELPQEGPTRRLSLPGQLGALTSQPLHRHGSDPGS

Brain = experiment: Drug level in Sprague-Dawley rat brain at 10 mg/kg, po after 2 hrs; type: ADME, organism-based; design: dose 10 mg/kg, route oral; settings: in vivo; method in brief: as §1
[8] = Ratio of drug level from cerebrospinal fluid to brain in Sprague-Dawley rat at 10 mg/kg, po after 2 hrs; type: ADME, organism-based, CSF/Brain; design: dose 10 mg/kg, route oral; settings: in vivo

Row | Structure (SMILES) | CLhep predicted [1] [mL/min/kg] | logD [2] | Ki [3] [nM] | concentration at 2 h [4] [nM] | Kp at 2 h [5] | concentration at 2 h [6] [nM] | Drug uptake (Brain) [nmol/g] | Ratio [8] | IC50 [7] [nM]
1 | C[C@@H]1NC(c2nccc(C#N)n2)=N[C@@]1(c1ccc(F)cc1)c1ccc(F)nc1 | 30 | 2.2 | 3.6 | – | – | – | – | – | –
2 | C[C@@H]1NC(c2cc(C#N)ccn2)=N[C@]1(c1ccc(F)cc1)c1ccc(F)nc1 | 56 | 2.9 | – | – | – | – | – | – | –
3 | N#Cc1cccc(C2=NC(c3ccc(F)cc3)(c3ccc(F)cc3)CN2)c1 | – | – | – | – | – | – | 8.1 | 0.003 | –
4 | C[C@@H]1NC(c2cccc(C#N)n2)=N[C@@]1(c1ccc(F)cc1)c1ccc(F)nc1 | 13 | 3.3 | 5.9 | – | – | – | – | – | 6930
5 | C[C@H]1NC(c2cc(C#N)ccn2)=NC1(c1ccc(F)cc1)c1ccc(F)cc1 | – | – | 300 | – | – | – | – | – | –
6 | Fc1ccc(C2(c3ccc(F)cc3)CNC(c3cnccn3)=N2)cc1 | 51 | 3.5 | 4.3 | – | – | – | 5.9 | 0.011 | 3400
7 | CCC[C@@H]1NC(c2cc(C#N)ccn2)=NC1(c1ccc(F)cc1)c1ccc(F)cc1 | – | – | 8.6 | – | – | – | – | – | 490
8 | C[C@@H]1NC(c2cccc(=O)[nH]2)=N[C@@]1(c1ccc(F)cc1)c1ccc(F)nc1 | – | 2.4 | – | 3700 | 0.1 | 50 | 0.36 | – | –
9 | C[C@@H]1NC(c2nccs2)=N[C@@]1(c1ccc(F)cc1)c1ccc(F)nc1 | – | 3 | 4.1 | – | – | – | – | – | > 10000
10 | C[C@@H]1NC(c2cc(C#N)ccn2)=N[C@@]1(c1ccc(F)cc1)c1ccc(=O)[nH]c1 | – | – | 145 | – | – | – | – | – | –
11 | C[C@@H]1NC(c2cc(C(N)=O)ccn2)=N[C@@]1(c1ccc(F)cc1)c1ccc(F)nc1 | 7 | 2.4 | 5.1 | – | – | – | – | – | –

Now from value to compound, other results behind:

Row | CLhep predicted [1] [mL/min/kg] | logD [2] | Ki [3] [nM] | concentration at 2 h [4] [nM] | Kp at 2 h [5] | concentration at 2 h [6] [nM] | Drug uptake (Brain) [nmol/g] | Ratio [8] | Structure (SMILES) | IC50 [7] [nM]
12 | 58 | 3.1 | 2 | – | – | – | – | – | C[C@@H]1NC(c2cnsn2)=N[C@@]1(c1ccc(F)cc1)c1ccc(F)nc1 | –
13 | 58 | 3.8 | 1.8 | – | – | – | – | – | C[C@@H]1NC(c2cc(Cl)ccn2)=N[C@@]1(c1ccc(F)cc1)c1ccc(F)nc1 | –
14 | 13 | 3.2 | 1 | 3700 | 0.9 | 220 | 3.2 | 0.069 | C[C@@H]1NC(c2ccnc(C#N)c2)=N[C@@]1(c1ccc(F)cc1)c1ccc(F)nc1 | > 10000
15 | 9 | 3.6 | 0.8 | 2600 | 2.3 | 130 | 6.1 | – | C[C@@H]1NC(c2cccc(C#N)c2)=N[C@@]1(c1ccc(F)cc1)c1ccc(F)nc1 | –
16 | 42 | 2.5 | 2.2 | – | – | – | – | – | C[C@@H]1NC(c2cnccn2)=N[C@@]1(c1ccc(F)cc1)c1ccc(F)nc1 | –
17 | – | – | 2.6 | – | – | – | – | – | CC[C@@H]1NC(c2cc(C#N)ccn2)=NC1(c1ccc(F)cc1)c1ccc(F)cc1 | 490
18 | 44 | 3.5 | 1.1 | – | – | – | – | – | COc1ccc([C@]2(c3ccc(F)cc3)N=C(c3cc(C#N)ccn3)N[C@H]2C)cn1 | –
19 | 6 | 2.9 | 2.5 | – | – | – | – | – | C[C@@H]1NC(c2cccc(S(C)(=O)=O)c2)=N[C@@]1(c1ccc(F)cc1)c1ccc(F)nc1 | > 10000
20 | 12 | 4 | 2 | – | – | – | 6.4 | 0.004 | N#Cc1ccnc(C2=NC(c3ccc(F)cc3)(c3ccc(F)cc3)CN2)c1 | 101
21 | 12 | 2.9 | 3.2 | 4400 | 1.2 | 460 | 5.3 | 0.087 | C[C@@H]1NC(c2cncc(C#N)c2)=N[C@@]1(c1ccc(F)cc1)c1ccc(F)nc1 | > 10000
22 | 28 | 4.1 | 1 | – | – | – | – | – | C[C@@H]1NC(c2cc(C#N)ccn2)=NC1(c1ccc(F)cc1)c1ccc(F)cc1 | –
23 | 52 | 2.2 | 3.1 | – | – | – | – | – | C[C@@H]1NC(c2cc(C#N)ccn2)=NC1(c1ccc(F)nc1)c1ccc(F)nc1 | > 10000
24 | 57 | 3.7 | 1.9 | – | – | – | – | – | C[C@@H]1NC(c2cnccn2)=NC1(c1ccc(F)cc1)c1ccc(F)cc1 | > 10000
25 | 11 | 3.4 | 3 | 1100 | 2.1 | 57 | 2.3 | 0.025 | N#Cc1ccnc(C2=NC(c3ccc(F)cc3)(c3ccc(F)cc3)[C@H](CO)N2)c1 | 6100
26 | 58 | 3.6 | 2.5 | – | – | – | – | – | COc1ccnc(C2=N[C@@](c3ccc(F)cc3)(c3ccc(F)nc3)[C@H](C)N2)c1 | –
